Measured values taken from ChEMBL document CHEMBL1909567, “Synthesis and structure-activity relationship studies in translocator protein ligands based on a pyrazolo[3,4-b]quinoline scaffold” (J Med Chem, 2011).

Key:
[1] = molecular target: Translocator protein (Rattus norvegicus, UniProt P16257); assay: Displacement of [3H]PK11195 from TSPO in Sprague-Dawley rat brain homogenates after 90 mins by liquid scintillation spectrometry; assay type: tissue-based
[2] = tested on: Mus musculus; assay: Antianxiety activity in mouse assessed as increase in time spent in illuminated area at 3 mg/kg, po after 30 mins by light/dark box test (reference value: 116.4 +/- 7.5 sec); assay type: functional
How it was run: (§1)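 Male mice, housed 15 per cage, placed in the test room 24 h before testing for acclimatization. Drugs were given po in 1% carboxymethylcellulose at 10 mL/kg, 30 min before the light/dark box test. Time spent in the light box (s) was recorded. Values are mean ± SEM of at least 8 mice per group. ANOVA with Fisher's PLSD was used against vehicle.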

[3] = tested on: Mus musculus; assay: Antianxiety activity in mouse assessed as increase in time spent in illuminated area at 10 mg/kg, po after 30 mins by light/dark box test (reference value: 116.4 +/- 7.5 sec); assay type: functional; how it was run: as §1
[4] = tested on: Mus musculus; assay: Antianxiety activity in mouse assessed as increase in time spent in illuminated area at 30 mg/kg, po after 30 mins by light/dark box test (reference value: 116.4 +/- 7.5 sec); assay type: functional; how it was run: as §1
[5] = tested on: Rattus norvegicus; assay: Antinociceptive activity in rat peripheral mononeuropathy model assessed as decrease in left paw pressure at 5 mg/kg, po after 15 mins by analgesimetry (reference value: 63.5 +/- 2.8 g); assay type: functional
[6] = tested on: Rattus norvegicus; assay: Antinociceptive activity in rat peripheral mononeuropathy model assessed as decrease in left paw pressure at 5 mg/kg, po after 30 mins by analgesimetry (reference value: 59.65 +/- 2.6 g); assay type: functional
[7] = tested on: Rattus norvegicus; assay: Antinociceptive activity in rat peripheral mononeuropathy model assessed as decrease in left paw pressure at 5 mg/kg, po after 45 mins by analgesimetry (reference value: 63.0 +/- 2.4 g); assay type: functional
[8] = tested on: Rattus norvegicus; assay: Antinociceptive activity in rat peripheral mononeuropathy model assessed as decrease in left paw pressure at 50 mg/kg, po after 15 mins by analgesimetry (reference value: 63.5 +/- 2.8 g); assay type: functional
[9] = tested on: Rattus norvegicus; assay: Antinociceptive activity in rat peripheral mononeuropathy model assessed as decrease in left paw pressure at 50 mg/kg, po after 30 mins by analgesimetry (reference value: 59.65 +/- 2.6 g); assay type: functional
[10] = tested on: Rattus norvegicus; assay: Antinociceptive activity in rat peripheral mononeuropathy model assessed as decrease in left paw pressure at 50 mg/kg, po after 45 mins by analgesimetry (reference value: 63.0 +/- 2.4 g); assay type: functional
[11] = tested on: Rattus norvegicus; assay: Antinociceptive activity in rat peripheral mononeuropathy model assessed as decrease in right paw pressure at 5 mg/kg, po after 15 mins by analgesimetry (reference value: 34.8 +/- 3.7 g); assay type: functional
[12] = tested on: Rattus norvegicus; assay: Antinociceptive activity in rat peripheral mononeuropathy model assessed as decrease in right paw pressure at 5 mg/kg, po after 30 mins by analgesimetry (reference value: 31.3 +/- 2.8 g); assay type: functional
[13] = tested on: Rattus norvegicus; assay: Antinociceptive activity in rat peripheral mononeuropathy model assessed as decrease in right paw pressure at 5 mg/kg, po after 45 mins by analgesimetry (reference value: 32.9 +/- 2.6 g); assay type: functional
[14] = tested on: Rattus norvegicus; assay: Antinociceptive activity in rat peripheral mononeuropathy model assessed as decrease in right paw pressure at 50 mg/kg, po after 15 mins by analgesimetry (reference value: 34.8 +/- 3.7 g); assay type: functional
[15] = tested on: Rattus norvegicus; assay: Antinociceptive activity in rat peripheral mononeuropathy model assessed as decrease in right paw pressure at 50 mg/kg, po after 30 mins by analgesimetry (reference value: 31.3 +/- 2.8 g); assay type: functional
[16] = tested on: Rattus norvegicus; assay: Antinociceptive activity in rat peripheral mononeuropathy model assessed as decrease in right paw pressure at 50 mg/kg, po after 45 mins by analgesimetry (reference value: 32.9 +/- 2.6 g); assay type: functional
[17] = tested on: Mus musculus; assay: Antianxiety activity in mouse assessed as increase in time spent in illuminated area at 1 mg/kg, po by light/dark box test (reference value: 116.4 +/- 7.5 sec); assay type: functional; how it was run: as §1

Translocator protein, sequence (P16257 whole entry, looked up): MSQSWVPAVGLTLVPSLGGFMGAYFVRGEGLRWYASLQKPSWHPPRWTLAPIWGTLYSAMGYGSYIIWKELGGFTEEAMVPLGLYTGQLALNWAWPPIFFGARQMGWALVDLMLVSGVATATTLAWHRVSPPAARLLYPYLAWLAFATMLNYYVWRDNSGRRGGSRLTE

Compound: CCCCN(C)C(=O)Cn1c2nc3ccccc3c(C)c2c(=O)n1-c1ccccc1
- IC50 [1]: 0.065 µM

Compound: CCN(CC)C(=O)Cn1c2nc3ccccc3c(C)c2c(=O)n1-c1ccccc1
- IC50 [1]: 0.18 µM

Compound: Cc1c2ccccc2nc2c1c(=O)n(-c1ccccc1)n2CC(=O)N(C(C)C)C(C)C
- IC50 [1]: 1.39 µM

Compound: CCCN(CCC)C(=O)Cn1c2nc3ccccc3c(C)c2c(=O)n1-c1ccccc1
- IC50 [1]: 0.09 µM

Compound: CCCCN(CCCC)C(=O)Cn1c2nc3ccccc3c(C)c2c(=O)n1-c1ccccc1
- IC50 [1]: 0.152 µM

Compound: Cc1c2ccccc2nc2c1c(=O)n(-c1ccccc1)n2CC(=O)N(C)c1ccccc1
- IC50 [1]: 0.117 µM

Compound: Cc1c2ccccc2nc2c1c(=O)n(-c1ccccc1)n2CC(=O)N(C)c1ccc(Cl)cc1
- IC50 [1]: 0.0018 µM
- Time [2]: 103.8 s
- Time [3]: 112.3 s
- Time [4]: 107.6 s
- Activity [5]: 57.8 g
- Activity [6]: 63.6 g
- Activity [7]: 61.4 g
- Activity [8]: 61 g
- Activity [9]: 58 g
- Activity [10]: 59 g
- Activity [11]: 39.2 g
- Activity [12]: 35.9 g
- Activity [13]: 33.4 g
- Activity [14]: 48.1 g
- Activity [15]: 44 g
- Activity [16]: 37 g

Compound: COc1ccc(N(C)C(=O)Cn2c3nc4ccccc4c(C)c3c(=O)n2-c2ccccc2)cc1
- IC50 [1]: 0.017 µM

Compound: Cc1c2ccccc2nc2c1c(=O)n(-c1ccccc1)n2CC(=O)N(C)Cc1ccccc1
- IC50 [1]: 0.881 µM

Compound: CCN(Cc1ccccc1)C(=O)Cn1c2nc3ccccc3c(C)c2c(=O)n1-c1ccccc1
- IC50 [1]: 0.22 µM

Compound: Cc1c2ccccc2nc2c1c(=O)n(-c1ccccc1)n2CC(=O)N(Cc1ccccc1)C(C)C
- IC50 [1]: 0.304 µM

Compound: CCCCN(Cc1ccccc1)C(=O)Cn1c2nc3ccccc3c(C)c2c(=O)n1-c1ccccc1
- IC50 [1]: 0.697 µM

Compound: Cc1c2ccccc2nc2c1c(=O)n(-c1ccccc1)n2CC(=O)N(Cc1ccccc1)Cc1ccccc1
- IC50 [1]: 3.46 µM

Compound: CCCCN(C)C(=O)Cn1c2nc3ccccc3c(C)c2c(=O)n1-c1ccc(F)cc1
- IC50 [1]: 0.11 µM

Compound: CCN(CC)C(=O)Cn1c2nc3ccccc3c(C)c2c(=O)n1-c1ccc(F)cc1
- IC50 [1]: 2.27 µM

Compound: CCCN(CCC)C(=O)Cn1c2nc3ccccc3c(C)c2c(=O)n1-c1ccc(F)cc1
- IC50 [1]: 0.087 µM

Compound: Cc1c2ccccc2nc2c1c(=O)n(-c1ccc(F)cc1)n2CC(=O)N(C)c1ccc(Cl)cc1
- IC50 [1]: 0.0068 µM
- Time [2]: 106.8 s
- Time [3]: 117.5 s
- Time [4]: 111.3 s
- Activity [5]: 58.7 g
- Activity [6]: 57.7 g
- Activity [7]: 64.1 g
- Activity [8]: 60.7 g
- Activity [9]: 59.3 g
- Activity [10]: 63.1 g
- Activity [11]: 35.6 g
- Activity [12]: 36.4 g
- Activity [13]: 36.3 g
- Activity [14]: 49.4 g
- Activity [15]: 47.2 g
- Activity [16]: 36.3 g

Compound: CCCCN(C)C(=O)Cn1c2nc3ccccc3c(C)c2c(=O)n1-c1ccc(Cl)cc1
- IC50 [1]: 0.144 µM

Compound: CCCN(CCC)C(=O)Cn1c2nc3ccccc3c(C)c2c(=O)n1-c1ccc(Cl)cc1
- IC50 [1]: 0.09 µM

Compound: Cc1c2ccccc2nc2c1c(=O)n(-c1ccc(Cl)cc1)n2CC(=O)N(C)c1ccc(Cl)cc1
- IC50 [1]: 0.016 µM
- Time [2]: 135.2 s
- Time [3]: 169 s
- Time [17]: 108.9 s
- Activity [5]: 61.4 g
- Activity [6]: 58.4 g
- Activity [7]: 63.8 g
- Activity [8]: 62.2 g
- Activity [9]: 61.8 g
- Activity [10]: 64.8 g
- Activity [11]: 44.8 g
- Activity [12]: 35.8 g
- Activity [13]: 32.7 g
- Activity [14]: 56.3 g
- Activity [15]: 49.4 g
- Activity [16]: 42.5 g

Compound: CCCCN(C)C(=O)Cn1c2nn(-c3ccccc3)c(=O)c-2c(C)c2ccccc21
- IC50 [1]: 0.00014 µM
- Time [2]: 117.4 s
- Time [3]: 151.5 s
- Time [17]: 103.7 s

Compound: CCN(CC)C(=O)Cn1c2nn(-c3ccccc3)c(=O)c-2c(C)c2ccccc21
- IC50 [1]: 0.00083 µM

Compound: CCCCN(CCCC)C(=O)Cn1c2nn(-c3ccccc3)c(=O)c-2c(C)c2ccccc21
- IC50 [1]: 0.00034 µM

Compound: Cc1c2c(=O)n(-c3ccccc3)nc-2n(CC(=O)N(C)c2ccc(Cl)cc2)c2ccccc12
- IC50 [1]: 0.00013 µM

Compound: CCCCN(C)C(=O)Cn1c2nn(-c3ccc(F)cc3)c(=O)c-2c(C)c2ccccc21
- IC50 [1]: 0.00013 µM

Compound: Cc1c2c(=O)n(-c3ccc(F)cc3)nc-2n(CC(=O)N(C)c2ccc(Cl)cc2)c2ccccc12
- IC50 [1]: 0.00028 µM

Compound: CCN(Cc1ccccc1)C(=O)Cn1c(=O)n(C)c2cnc(-c3ccccc3)nc21
- Time [2]: 137.3 s
- Time [3]: 162.3 s
- Time [17]: 110.8 s

Compound: CN1C(=O)CN=C(c2ccccc2)c2cc(Cl)ccc21 [DIAZEPAM]
- Time [17]: 171.63 s
